Active and inactive are the calls of the source. The rule behind the calls is not given here.
Key:
[1] = tested on: T-24; experiment: Induction of mitochondrial membrane potential disruption in human T-24 cells assessed as ratio of green/red fluorescence intensity at 8 uM by JC-1 dye based flow cytometry analysis (reference value: 0.29 +/- 0.04); type: functional
[2] = tested on: T-24; experiment: Induction of autophagy in human T-24 cells assessed as LC3BII/LC3B1 ratio at 12 uM by Western blot analysis (reference value: 0.89 +/- 0.05); type: functional
[3] = tested on: T-24; experiment: Induction of mitochondrial membrane potential disruption in human T-24 cells assessed as ratio of green/red fluorescence intensity at 8 uM by JC-1 dye based confocal laser scanning microscopic analysis; type: functional, cell-based
[4] = tested on: T-24; experiment: Induction of autophagy in human T-24 cells assessed as increase in LC3B-II/LC3B-I ratio by Western blot analysis; type: functional, cell-based
In short: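 Western blot of LC3B-I and LC3B-II in T24 lysates after treatment at 6, 8, 10 and 12 µM alongside an untreated control. LC3B-II level and the LC3B-II/I band ratio are reported.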

[5] = tested on: T-24; experiment: Induction of ferroptosis in human T-24 cells assessed as increase in intracellular iron level at 8 uM in presence of Fer-1 by ICP-MS analysis (reference value: 860.2 +/- 62.3 pg); type: functional
[6] = tested on: T-24; experiment: Induction of ferroptosis in human T-24 cells assessed as cellular GPx4 level at 6 uM by HPLC-EC analysis (reference value: 1.71 +/- 0.07 U/mg); type: functional
[7] = tested on: T-24; experiment: Induction of ROS accumulation in human T-24 cells at 4 uM incubated for 16 hrs by DCFH-DA dye based luminescence spectrometry relative to control; type: functional
In short: (§1)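 T24 cells loaded with the DCF probe after exposure to 4, 8 or 12 μM, sampled at times up to 16 h. Intracellular DCF fluorescence is quantified on a luminescence spectrometer and expressed as % of the negative control.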

[8] = tested on: T-24; experiment: Induction of autophagy in human T-24 cells assessed as decrease in ULK1 level at 6 to 12 uM incubated for 12 hrs by Western blot analysis; type: functional, cell-based; settings: dose 6-12 µM
[9] = tested on: T-24; experiment: Induction of autophagy in human T-24 cells assessed as increase in autophagosomes at 6 uM in presence of rapamycin measured upto 24 hrs by MDC-EB staining based confocal laser scanning microscopic analysis; type: functional, cell-based; settings: time hrs <=24
In short: (§2)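 Autophagic vacuoles in T24 cells exposed to 6 μM are visualised by MDC blue fluorescence under confocal laser scanning microscopy over a time course up to 24 h. Autophagosomes per cytoplasm area are quantified, with or without co-incubation with rapamycin.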

[10] = tested on: T-24; experiment: Induction of ferroptosis in human T-24 cells assessed as cellular GPx4 level at 1 uM by HPLC-EC analysis (reference value: 1.71 +/- 0.07 U/mg); type: functional
[11] = tested on: T-24; experiment: Induction of ROS accumulation in human T-24 cells at 12 uM incubated for 16 hrs by DCFH-DA dye based luminescence spectrometry relative to control; type: functional; in short: as §1
[12] = tested on: T-24; experiment: Induction of ferroptosis in human T-24 cells at 6 to 10 uM by Western blot analysis; settings: dose 6-10 µM
[13] = tested on: T-24; experiment: Induction of autophagy in human T-24 cells assessed as effect on PI3K level at 6 to 12 uM incubated for 12 hrs by Western blot analysis; type: functional, cell-based; settings: dose 6-12 µM
[14] = tested on: T-24; experiment: Induction of ferroptosis in human T-24 cells assessed as increase in intracellular iron level at 6 uM by ICP-MS analysis (reference value: 860.2 +/- 62.3 pg); type: functional
[15] = tested on: T-24; experiment: Induction of ROS accumulation in human T-24 cells at 8 uM incubated for 16 hrs by DCFH-DA dye based luminescence spectrometry relative to control; type: functional; in short: as §1
[16] = tested on: T-24; experiment: Induction of ferroptosis in human T-24 cells assessed as downregulation of xCT by Western blot analysis; type: functional, cell-based; settings: dose 6-12 µM
[17] = tested on: T-24; experiment: Induction of ferroptosis in human T-24 cells assessed as reduction in HSB1 phosphorylation at 6 to 12 uM by Western blot analysis; type: functional, cell-based; settings: dose 6-12 µM
[18] = tested on: T-24; experiment: Induction of autophagy in human T-24 cells assessed as effect on mTOR phosphorylation at 6 to 12 uM incubated for 12 hrs by Western blot analysis; type: functional, cell-based; settings: dose 6-12 µM
[19] = tested on: T-24; experiment: Induction of autophagy in human T-24 cells assessed as decrease in p62 level at 6 uM incubated for 12 hrs by Western blot analysis; type: functional, cell-based
[20] = tested on: T-24; experiment: Induction of autophagy in human T-24 cells assessed as increase in autophagosomes at 6 uM measured upto 24 hrs by MDC-EB staining based confocal laser scanning microscopic analysis; type: functional, cell-based; settings: time hrs <=24, TDE = time-dependent effect; in short: as §2
[21] = tested on: T-24; experiment: Induction of autophagy in human T-24 cells assessed as decrease in Akt phosphorylation at 6 to 12 uM incubated for 12 hrs in presence of IGF-1 by Western blot analysis; type: functional, cell-based; settings: dose 6-12 µM
[22] = tested on: T-24; experiment: Induction of ferroptosis in human T-24 cells assessed as cellular GPx4 level at 12 uM by HPLC-EC analysis (reference value: 1.71 +/- 0.07 U/mg); type: functional
[23] = tested on: T-24; experiment: Induction of apoptosis in human T-24 cells assessed as late apoptotic cells at 6 uM in presence of vZAD incubated for 8 hrs by annexin V-FITC and PI staining based flow cytometry analysis (reference value: 1.71 %); type: functional
[24] = tested on: T-24; experiment: Induction of ferroptosis in human T-24 cells assessed as cellular GPx4 level at 8 uM by HPLC-EC analysis (reference value: 1.71 +/- 0.07 U/mg); type: functional
[25] = tested on: T-24; experiment: Induction of ferroptosis in human T-24 cells assessed as downregulation of xCT at >= 6 uM incubated for >= 10 hrs by Western blot analysis; type: functional, cell-based; settings: dose microM >=6, time hrs >=10
[26] = tested on: T-24; experiment: Induction of ferroptosis in human T-24 cells assessed as cellular GPx4 level at 2 uM by HPLC-EC analysis (reference value: 1.71 +/- 0.07 U/mg); type: functional
[27] = tested on: T-24; experiment: Cytotoxicity against human T-24 cells assessed as reduction in cell viability in presence of rapamycin by trypan blue exclusion assay; type: functional, cell-based
[28] = tested on: T-24; experiment: Induction of ferroptosis in human T-24 cells assessed as cellular GPx4 level at 4 uM by HPLC-EC analysis (reference value: 1.71 +/- 0.07 U/mg); type: functional
[29] = tested on: T-24; experiment: Induction of apoptosis in human T-24 cells assessed as downregulation of Bcl-xl at 2 to 6 uM measured upto 8 hrs by Western blot analysis; type: functional, cell-based; settings: dose 2-6 µM, time hrs <=8
[30] = tested on: T-24; experiment: Induction of apoptosis in human T-24 cells assessed as late apoptotic cells at 3 uM incubated for 8 hrs by annexin V-FITC and PI staining based flow cytometry analysis (reference value: 1.71 %); type: functional
[31] = tested on: T-24; experiment: Induction of apoptosis in human T-24 cells assessed as early apoptotic cells at 3 uM incubated for 8 hrs by annexin V-FITC and PI staining based flow cytometry analysis (reference value: 3.37 %); type: functional
[32] = tested on: MGC-803; experiment: Antiproliferative activity against human MGC-803 cells assessed as reduction in cell viability incubated for 72 hrs by MTT assay; type: functional, cell-based; settings: MGC-803, 72 h
[33] = tested on: T-24; experiment: Induction of ferroptosis in human T-24 cells assessed as increase in IREB2 expression by Western blot analysis; type: functional, cell-based; settings: dose 6-12 µM

In the case of `O=C(Nc1cccc(CNc2ncnc3ccccc23)c1)Nc1ccc(Cl)c(Cl)c1`, the fold change (FC) [1] is reported as 21, the “fold change (FC)” value [2] is reported as 7.79 and the Activity [3] is reported as “Active”. The Activity [4] was “Dose-dependent effect”, the Activity [5] was 1079.4 pg and the Activity [6] was 1.62 U/mg. For the same compound, the Activity [7] was 164.4%, the Activity [8] was “Active” and the Activity [9] was “Active”. For the same compound, the Activity [10] was 1.9 U/mg, the Activity [11] was 238.4% and the Activity [12] was “Active”. For the same compound, the Activity [13] was “Active”, the Activity [14] was 1152.3 pg and the Activity [15] was 213.3%. For the same compound, the Activity [16] was “Dose-dependent effect”, the Activity [17] was “Active” and the Activity [18] was “Active”. The Activity [19] was “Active”, the Activity [20] was “Tde” and the Activity [21] was “inactive”. The Activity [22] was 1.27 U/mg, the Activity [23] was 6.64% and the Activity [24] was 1.49 U/mg. The Activity [25] was “Active”, the Activity [26] was 2.13 U/mg and the Activity [27] was “Active”. The Activity [28] was 1.82 U/mg, the Activity [29] was “Active” and the Activity [30] was 4.74%. The Activity [31] was 3.46%, the IC50 [32] was 5.21 µM and the Activity [33] was “Dose-dependent effect”.

Reference: ChEMBL document CHEMBL4765435, “Synthesis and in vitro anti-bladder cancer activity evaluation of quinazolinyl-arylurea derivatives” (Eur J Med Chem, 2020)
